KCNQ1 inh = human KCNQ1 channel inhibition | P51787 | CHO-K1 KCNQ1, FluxOR thallium flux fluorescence; stronger effect = higher value | B-score at 10 µM | 310,000 tested, 1.3% active | AID 2642;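 active = compounds whose thallium flux B-score, printed positive for inhibition, exceeds three library SD while starting fluorescence stays within three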;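 also: channel opened by potassium depolarization with thallium stimulus after 20 min compound exposure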
Kir21 inh = Kir2.1 (mouse) channel inhibition; P35561; HEK293-Kir2.1, FluxOR thallium flux fluorescence; stronger effect = lower value; B-score at 10 µM; 310,000 tested, 0.85% active;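 active = fluorescence ratio B-score at or below minus 3 SD of library scores, with starting-brightness B-score within 2 SD, cut at about -4.2 in these data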;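 also: channel flux triggered by added potassium and thallium sulfate stimulus; B-score of peak minus minimum fluorescence over baseline after thallium stimulus; more negative B-score means stronger Kir2.1 block with less thallium influx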
Target sequence (P35561 whole entry, looked up): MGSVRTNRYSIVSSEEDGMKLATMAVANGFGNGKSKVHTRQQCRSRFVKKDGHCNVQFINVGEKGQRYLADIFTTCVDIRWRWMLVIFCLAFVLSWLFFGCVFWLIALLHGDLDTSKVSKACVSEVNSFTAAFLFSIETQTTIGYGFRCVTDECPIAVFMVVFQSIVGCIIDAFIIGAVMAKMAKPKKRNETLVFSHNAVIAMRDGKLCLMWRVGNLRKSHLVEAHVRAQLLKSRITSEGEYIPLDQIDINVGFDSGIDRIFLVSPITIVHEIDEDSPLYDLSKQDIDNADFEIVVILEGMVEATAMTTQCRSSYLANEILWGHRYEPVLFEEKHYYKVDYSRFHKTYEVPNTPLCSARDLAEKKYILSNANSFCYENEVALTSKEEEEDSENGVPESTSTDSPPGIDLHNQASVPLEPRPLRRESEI
hERG protect = shields human hERG channel from block by proarrhythmic agents | activation (rescue from dofetilide block), less the hit threshold, % at 10 µM | CHO-hERG, FluxOR thallium flux, dofetilide IC70 present | AID 1511 | 310,000 tested, 0.51% active;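 active = activation above the mean of controls blocked by dofetilide plus 5 SD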;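 also: thallium influx through hERG after potassium depolarization seen as dye fluorescence rise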
KCNK3 inh = human KCNK3 channel inhibition, primary screen; B-score at 10 µM; O14649; 340,000 tested, 0.84% active; CHO-KCNK3 thallium flux, FluxOR fluorescence; stronger effect = lower value;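 active = B-score under library mean minus 4 SD, starting fluorescence ratio at most library mean plus 5 SD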;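 also: more negative B-score means stronger inhibition of thallium flux through KCNK3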
KCNK9 block = human KCNK9 channel inhibition; Q9NPC2; HEK293 KCNK9, FluxOR thallium flux fluorescence; stronger effect = lower value; B-score at 10 µM; 310,000 tested, 1.2% active; AID 488922;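 active = ratio B-score over 3 SD below the library mean, with starting fluorescence within 5 SD of its mean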;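 also: negative B-score means less thallium flux so channel inhibition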
KCNQ1 act = potentiates or activates the human KCNQ1 potassium channel; P51787; CHO-K1 KCNQ1, thallium flux FluxOR fluorescence; stronger effect = higher value; B-score at 10 µM; 310,000 tested, 0.35% active;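 active = fluorescence ratio B-score, a plate-corrected score, at least three library SD, with initial intensity B-score within 5 SD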
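Assay system: stable KCNQ1 CHO-K1 line; medium: assay buffer, equal DMSO in all wells; timing: 90 min dye loading and 20 min compound exposure, both at room temperature; technique: kinetic FluxOR thallium fluorescence, 10-s 1-Hz baseline, 110-s post-stimulus read; read-out basis: B score of baseline-normalized fluorescence ratio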
Each line names hits and unclear results; the compound was inactive in the other large screens. Sampled rows, rich in hits. Any-hit rate of the full collection: about 3.7%.

C=CCN(CC=C)C(=S)NC(=O)c1ccc([N+](=O)[O-])cc1	hERG protect 41.8, KCNQ1 act 10
COc1cc(Br)cc(CNc2ccc(F)c([N+](=O)[O-])c2)c1O	none
CCC[C@@H]1CCCO[C@@](C(=O)NCc2ccc(S(C)(=O)=O)cc2)(C(F)(F)F)C1	none
COc1ccc(C(=O)N2CCN(C(C)=O)CC2)cc1S(=O)(=O)N1CCOCC1	none
CCCOc1ccc(C(=O)Nn2c(C)nc3ccccc3c2=O)cc1	hERG protect 6.5
COc1cccc(C(=O)N=c2sc3cc(S(C)(=O)=O)ccc3n2C)c1	none
CC(OC(=O)CNC(=O)c1ccc2ccccc2c1)C(=O)N(C)C1CCCCC1 (centres undefined)	none
Cc1cc(C)n(-c2nc3ccccc3nc2Nc2ccc3c(c2)OCO3)n1	KCNK9 block -7.26
O=C(c1ccc(-c2ccc(Cl)cc2)o1)N1CCN(c2ccc([N+](=O)[O-])cc2Cl)CC1	KCNQ1 inh 7
Cc1c(Cl)cccc1NC(=S)NCCC(c1ccccc1)c1ccccc1	KCNQ1 inh 11
c1ccc2c(c1)Sc1ccccc1-n1cnnc1-2	none
Cc1csc2c(N3CCC(C(=O)O)CC3)ncnc12	none
Cc1ccc(CNC(=O)c2ccc3c(=O)[nH]c4c(C(=O)NCC5CCCO5)sc(=S)n4c3c2)cc1 (centres undefined)	KCNQ1 inh 10
C/C(=N\Nc1cccc(C(=O)O)c1)c1cc2ccccc2o1	none
CCn1cc(Br)c(C(=O)Nc2ccccc2C(=O)OC)n1	KCNK9 block -6.64
CC(C)c1ccc(-c2csc3ncnc(N4CCN(C)CC4)c23)cc1	none
CC(NC(=O)COC(=O)CNS(=O)(=O)/C=C/c1ccccc1)c1ccccc1 (centres undefined)	none (no result: KCNQ1 inh, Kir21 inh, hERG protect, KCNK9 block, KCNQ1 act)
Oc1ccc(Nc2nc(NCC3CCCO3)c3ccccc3n2)cc1 (centres undefined)	Kir21 inh -7.75
CC(C)c1ccc(N(CC(=O)N2CCOCC2)S(C)(=O)=O)cc1	none
CC(C)(O)C(=O)NNC(=S)Nc1cccc(C(F)(F)F)c1	KCNQ1 inh 7
COCCOC(=O)c1c(C)oc2ccc(OCC=C(C)C)cc12	KCNK3 inh -9.07
O=c1c(Cc2ccc(F)cc2)c(O)ccn1Cc1cccc(Cl)c1	none
CCCCC(=Nc1ccccc1OC)C1=C(O)CC(c2ccccc2)CC1=O (centres undefined)	KCNQ1 inh 7
Cc1ccc(C(=O)N2CCC(C(=O)c3ccc(F)cc3)CC2)cc1	none (no result: KCNQ1 inh, Kir21 inh, hERG protect, KCNK9 block, KCNQ1 act)
Cn1c(=O)c2c(nc(N3CCc4ccccc4C3)n2Cc2ccccc2F)n(C)c1=O	none
Oc1c(Br)cc(Br)cc1C=Nc1cccc2ncccc12	hERG protect 4.8, KCNQ1 act 13
CC(=O)c1c(C)[nH]c(C(=O)OCC(=O)Nc2ccc(C)cc2[N+](=O)[O-])c1C	KCNQ1 inh 6
CSc1ccc2c(c1)C(N1CCN(C)CC1)Cc1ccc(F)cc1S2 (centres undefined)	none
CC(Nc1cc(N2CCNCC2)ccc1[N+](=O)[O-])c1ccccc1 (centres undefined)	Kir21 inh -7.46
CC(C)(C)OC(=O)NCCc1nnc(SCc2ccccc2)o1	Kir21 inh -6.1
O=C(c1ccccc1)N1N=C(c2cccs2)CC1c1ccccc1O (centres undefined)	none
Cc1cccc(OCC(O)CN2CCc3ccccc3C2)c1 (centres undefined)	Kir21 inh -8.79
FC(F)(F)c1cccc(NC(=S)Nc2ccc(Cl)c(Cl)c2)c1	KCNQ1 inh 7
COc1ccc(N=Cc2sc(O)c3ccccc23)cc1	none
N#CC1=C(N)SC(N)=C(C#N)C1c1c(Cl)cccc1Cl	none
C/C(=N/NC(=O)CN1CCN(S(=O)(=O)c2ccc(C)cc2)CC1)c1cccc(O)c1	none
COc1ccc2c(c1OC)C(=O)OC2Nc1nc(-c2ccc(-c3ccccc3)cc2)cs1 (centres undefined)	KCNK9 block -7.07
O=C(NNC(=S)NC(=O)c1ccc(Br)cc1)c1cccc([N+](=O)[O-])c1	KCNQ1 act 21
Cc1ccc(SCc2nc3ccccc3n2CC(=O)Nc2ccccc2)cc1	KCNK9 block -6.9
CCOc1ccccc1N(CC(=O)NC1CCCC1)C(=O)CCCC(=O)Nc1ccccn1	none
Cc1ccc(-n2c(C)cc(C(=O)COc3c(CO)cc(F)cc3CO)c2C)cc1C	Kir21 inh -7.7
CCc1ccc(NC(=O)c2cc3c(C)nc4ccccc4c3o2)cc1	KCNQ1 inh 6
O=C(CCN1CCCC1)Nc1ccc(Br)cc1	none
CCC(c1nnnn1CCc1ccccc1)N(Cc1ccco1)Cc1cc2c(C)ccc(C)c2[nH]c1=O (centres undefined)	KCNK9 block -7.3
Cc1cc(C)nc(/N=C(\N)Nc2ccc(CC(=O)OC(C)C)cc2)n1	KCNQ1 act 10
CC(C)=C(NC(=O)c1ccccc1)C(=O)Nc1cccc(C(=O)O)c1	none
Cc1ccc(C(=O)NCC(=O)OCC(=O)NCCc2ccccc2)s1	none
CC(/C=C1\SC(=S)N(NC(=O)c2ccc(C)cc2)C1=O)=C\c1ccccc1	none
COc1ccc(NC(=O)CSc2nnc(COc3ccccc3)n2Cc2ccco2)cc1OC	hERG protect 5.1
C/C(N)=C(/C#N)C(=O)COC(=O)CNS(=O)(=O)c1ccc(F)c(F)c1F	none
COc1cc2cc(CCCOC(=O)CCC(=O)O)oc(=O)c2cc1OC	none (no result: KCNQ1 inh, Kir21 inh, hERG protect, KCNK9 block, KCNQ1 act)
COc1ccccc1C(=O)NCCN1CCN(C(=O)c2ccccc2OC)CC1	none
Cc1ccccc1N(CC(=O)N/N=C/c1ccc(N(C)C)cc1)C(=O)c1ccccc1	none
COc1ccc(-n2sc3c(c2=S)-c2cc(OC)ccc2NC3(C)C)cc1	none
CCc1n[nH]c(=S)n1N=C1CCC(C)CC1 (centres undefined)	none
O=P(c1ccccc1)(c1ccccc1)N(c1ccccc1)c1ccccc1	KCNQ1 inh 7
Cc1cccc(CN2CCCC(C(=O)Nc3ccccc3Oc3cccnc3)C2)c1 (centres undefined)	Kir21 inh -5.5
O=C(/C=C/c1ccccc1)c1ccc2c(c1)OCO2	none
C[C@H](NS(=O)(=O)OCC(Cl)(Cl)Cl)C1CC1c1ccccc1 (some centres undefined)	KCNQ1 inh 6
CC(C)(C)c1ccc(C2C(C(=O)c3ccco3)=C(O)C(=O)N2CC2CCCO2)cc1 (centres undefined)	none
CC(C)(C)c1ccccc1OCC(=O)Nc1ccccc1C(=O)NCc1cccnc1	Kir21 inh -6
CC(=O)Nc1ccccc1C(=O)C(=O)Nc1ccc(Cl)cc1	hERG protect 8.2
Cc1nnc(SCc2ccccc2F)n1NCc1cccs1	Kir21 inh -4.2
CCN=C(NS(=O)(=O)c1ccc(Br)cc1)c1ccc(Cl)cc1	none
COc1ccccc1C(=O)NNC(=O)C(=O)NCc1ccccc1	hERG protect 10, KCNQ1 act 7
